Reference: ChEMBL document CHEMBL1926565, “Synthesis, antiproliferative activities and telomerase inhibition evaluation of novel asymmetrical 1,2-disubstituted amidoanthraquinone derivatives” (Eur J Med Chem, 2012)
Activity calls are given as the source filed them. The calls are words filed in the database; no cut-off is given here.

Experiments:
SF-539 = experiment: Cytotoxicity against human SF539 cells assessed as cellular growth at 10 uM; format: functional
How it was run: (§1)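 Single-dose screen run by the NCI across its 60-human-tumour-cell-line panel; growth recorded for each cell line.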

UO-31 = experiment: Cytotoxicity against human UO31 cells assessed as cellular growth at 10 uM; format: functional
SF-295 = experiment: Cytotoxicity against human SF295 cells assessed as cellular growth at 10 uM; format: functional; how it was run: as §1
HL-60(TB) = experiment: Cytotoxicity against human HL-60(TB) cells assessed as cellular growth at 10 uM; format: functional; how it was run: as §1
HCT-15 = experiment: Cytotoxicity against human HCT15 cells assessed as cellular growth at 10 uM; format: functional; how it was run: as §1
OVCAR-8 = experiment: Cytotoxicity against human OVCAR8 cells assessed as cellular growth at 10 uM; format: functional; how it was run: as §1
IGROV-1 = experiment: Cytotoxicity against human IGROV1 cells assessed as cellular growth at 10 uM; format: functional; how it was run: as §1
MOLT-4 = experiment: Cytotoxicity against human MOLT4 cells assessed as cellular growth at 10 uM; format: functional; how it was run: as §1
PC-3 [1] = experiment: Cytotoxicity against human PC3 cells after 48 hrs by SRB assay; format: functional, cell-based; settings: PC-3, 48 h
How it was run: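 PC-3 cells grown in RPMI1640 with 10% FBS at 37 °C, 5% CO₂. Seeded in medium with 5% FBS; after 24 h, one plate fixed with 10% TCA as T₀. Compound or 0.1% DMSO vehicle added for 48 h, then TCA fixation and 0.4% SRB in 1% acetic acid. Dye solubilized in 10 mM Trizma base, absorbance read at 515 nm. IC50 is the concentration giving 50% reduction of the protein gain in controls.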

M14 = experiment: Cytotoxicity against human M14 cells assessed as cellular growth at 10 uM; format: functional; how it was run: as §1
[2] = Cytotoxicity against human Hs 578T cells assessed as cellular growth at 10 uM; format: functional; how it was run: as §1
NCI-H23 = experiment: Cytotoxicity against human NCI-H23 cells assessed as cellular growth at 10 uM; format: functional; how it was run: as §1
SK-OV-3 = experiment: Cytotoxicity against human SKOV3 cells assessed as cellular growth at 10 uM; format: functional
HCT-116 = experiment: Cytotoxicity against human HCT116 cells assessed as cellular growth at 10 uM; format: functional; how it was run: as §1
[3] = Growth of human H1299 cells at 10 uM after 48 hrs by MTT assay; settings: NCI-H1299, 48 h
COLO 205 = experiment: Cytotoxicity against human COLO205 cells assessed as cellular growth at 10 uM; format: functional; how it was run: as §1
TK-10 = experiment: Cytotoxicity against human TK10 cells assessed as cellular growth at 10 uM; format: functional
MCF7 = experiment: Cytotoxicity against human MCF7 cells assessed as cellular growth at 10 uM; format: functional; how it was run: as §1
Malme-3M = experiment: Cytotoxicity against human MALME-3M cells assessed as cellular growth at 10 uM; format: functional; how it was run: as §1
MDA-MB-231 = experiment: Cytotoxicity against human MDA-MB-231 cells assessed as cellular growth at 10 uM; format: functional; how it was run: as §1
HOP-62 = experiment: Cytotoxicity against human HOP62 cells assessed as cellular growth at 10 uM; format: functional; how it was run: as §1
HT-29 = experiment: Cytotoxicity against human HT-29 cells assessed as cellular growth at 10 uM; format: functional; how it was run: as §1
OVCAR-4 = experiment: Cytotoxicity against human OVCAR4 cells assessed as cellular growth at 10 uM; format: functional; how it was run: as §1
BT-549 = experiment: Cytotoxicity against human BT549 cells assessed as cellular growth at 10 uM; format: functional; how it was run: as §1
KM12 = experiment: Cytotoxicity against human KM12 cells assessed as cellular growth at 10 uM; format: functional; how it was run: as §1
SNB-19 = experiment: Cytotoxicity against human SNB19 cells assessed as cellular growth at 10 uM; format: functional
SN12C = experiment: Cytotoxicity against human SN12C cells assessed as cellular growth at 10 uM; format: functional
UACC-257 = experiment: Cytotoxicity against human UACC257 cells assessed as cellular growth at 10 uM; format: functional
[4] = molecular target: Telomerase reverse transcriptase (Homo sapiens) (UniProt O14746); experiment: Residual activity of human TERT in H1299 cells at 10 uM after 24 hrs by SEAP reporter gene assay
Telomerase reverse transcriptase (Homo sapiens), sequence (O14746 whole entry): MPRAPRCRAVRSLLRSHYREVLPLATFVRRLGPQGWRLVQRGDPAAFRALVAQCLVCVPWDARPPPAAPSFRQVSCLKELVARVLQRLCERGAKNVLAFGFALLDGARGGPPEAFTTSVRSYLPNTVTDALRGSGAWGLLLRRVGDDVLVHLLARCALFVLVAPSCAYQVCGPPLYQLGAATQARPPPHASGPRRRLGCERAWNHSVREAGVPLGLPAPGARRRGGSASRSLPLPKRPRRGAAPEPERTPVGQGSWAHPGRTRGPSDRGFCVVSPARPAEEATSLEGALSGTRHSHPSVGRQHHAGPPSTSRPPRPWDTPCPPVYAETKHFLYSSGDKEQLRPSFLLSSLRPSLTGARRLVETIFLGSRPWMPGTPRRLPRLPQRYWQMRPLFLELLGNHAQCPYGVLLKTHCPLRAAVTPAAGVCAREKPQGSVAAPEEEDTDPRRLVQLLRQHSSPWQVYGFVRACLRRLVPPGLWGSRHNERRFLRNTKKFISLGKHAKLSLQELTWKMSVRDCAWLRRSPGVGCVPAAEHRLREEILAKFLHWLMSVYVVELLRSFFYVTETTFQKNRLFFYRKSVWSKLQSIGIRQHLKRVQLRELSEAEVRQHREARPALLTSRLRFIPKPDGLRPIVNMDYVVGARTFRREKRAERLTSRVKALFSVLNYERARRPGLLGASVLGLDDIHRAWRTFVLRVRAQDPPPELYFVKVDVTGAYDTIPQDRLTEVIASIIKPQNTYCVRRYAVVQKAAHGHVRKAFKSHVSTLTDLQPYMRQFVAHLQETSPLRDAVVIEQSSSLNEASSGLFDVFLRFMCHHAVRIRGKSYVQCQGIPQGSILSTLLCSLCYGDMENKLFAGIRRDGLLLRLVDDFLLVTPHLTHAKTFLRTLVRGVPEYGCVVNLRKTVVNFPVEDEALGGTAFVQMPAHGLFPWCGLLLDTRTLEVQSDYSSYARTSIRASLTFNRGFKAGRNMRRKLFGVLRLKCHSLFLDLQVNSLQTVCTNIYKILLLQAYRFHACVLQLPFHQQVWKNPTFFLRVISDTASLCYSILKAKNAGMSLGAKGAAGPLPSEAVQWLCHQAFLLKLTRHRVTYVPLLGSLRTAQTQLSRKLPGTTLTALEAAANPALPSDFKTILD

SF-268 = experiment: Cytotoxicity against human SF268 cells assessed as cellular growth at 10 uM; format: functional; how it was run: as §1
CAKI-1 = experiment: Cytotoxicity against human Caki1 cells assessed as cellular growth at 10 uM; format: functional; how it was run: as §1
[5] = Growth of human H1299 cells at 100 uM 48 hrs by MTT assay; settings: NCI-H1299, 48 h
NCI-H522 = experiment: Cytotoxicity against human NCI-H522 cells assessed as cellular growth at 10 uM; format: functional; how it was run: as §1
PC-3 [6] = experiment: Cytotoxicity against human PC3 cells assessed as cellular growth at 10 uM; format: functional; how it was run: as §1
786-0 = experiment: Cytotoxicity against human 786-0 cells assessed as cellular growth at 10 uM; format: functional; how it was run: as §1
MDA-MB-468 = experiment: Cytotoxicity against human MDA-MB-468 cells assessed as cellular growth at 10 uM; format: functional; how it was run: as §1
[7] = molecular target: Telomerase reverse transcriptase (Homo sapiens) (UniProt O14746); experiment: Inhibition of telomerase activity in human H1299 cell free extract at 10 uM by modified TRAP assay
How it was run: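 TRAP assay using total cell lysate from H1299 lung cancer cells as the telomerase source, with protein measured against BSA standards. Compounds tested at 10 µM. Controls were lysate without inhibitor (positive) and RNase A-treated extract without inhibitor (negative).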

SW-620 = experiment: Cytotoxicity against human SW620 cells assessed as cellular growth at 10 uM; format: functional
CCRF-CEM = experiment: Cytotoxicity against human CCRF-CEM cells assessed as cellular growth at 10 uM; format: functional; how it was run: as §1
K562 = experiment: Cytotoxicity against human K562 cells assessed as cellular growth at 10 uM; format: functional; how it was run: as §1
[8] = molecular target: Telomerase reverse transcriptase (Homo sapiens) (UniProt O14746); experiment: Residual activity of human TERT in H1299 cells at 1 uM after 24 hrs by SEAP reporter gene assay
UACC-62 = experiment: Cytotoxicity against human UACC62 cells assessed as cellular growth at 10 uM; format: functional
[9] = molecular target: Telomerase reverse transcriptase (Homo sapiens) (UniProt O14746); experiment: Residual activity of human TERT in H1299 cells at 100 uM after 24 hrs by SEAP reporter gene assay
OVCAR-3 = experiment: Cytotoxicity against human OVCAR3 cells assessed as cellular growth at 10 uM; format: functional; how it was run: as §1
[10] = Growth of human H1299 cells at 1 uM after 48 hrs by MTT assay; settings: NCI-H1299, 48 h
EKVX = experiment: Cytotoxicity against human EKVX cells assessed as cellular growth at 10 uM; format: functional; how it was run: as §1
MDA-MB-435 = experiment: Cytotoxicity against human MDA-MB-435 cells assessed as cellular growth at 10 uM; format: functional; how it was run: as §1
NCI/ADR-RES = experiment: Cytotoxicity against human NCI/ADR-RES cells assessed as cellular growth at 10 uM; format: functional; how it was run: as §1

Cc1ccc(C(=O)Nc2ccc3c(c2NC(=O)c2ccc(C)cc2)C(=O)c2ccccc2C3=O)cc1
Activity (SF-539): 97.26% | Activity (UO-31): 66.54% | Activity (SF-295): 110.81% | Activity (HL-60(TB)): 73.11% | Activity (HCT-15): 102.44% | Activity (OVCAR-8): 85.43% | Activity (IGROV-1): 78.71% | Activity (MOLT-4): 89.63% | IC50 (PC-3 [1]): 3.16 µM | Activity (M14): 91.57% | Activity [2]: 105.96% | Activity (NCI-H23): 90.57% | Activity (SK-OV-3): 109.62% | Activity (HCT-116): 78.55% | growth, % of control at 10 µM [3]: 116% | Activity (COLO 205): 108.57% | Activity (TK-10): 124.91% | Activity (MCF7): 71.71% | Activity (Malme-3M): 127.16% | Activity (MDA-MB-231): 93.29% | Activity (HOP-62): 105.23% | Activity (HT-29): 99.39% | Activity (OVCAR-4): 104.32% | Activity (BT-549): 95.39% | Activity (KM12): 94.21% | Activity (SNB-19): 103.91% | Activity (SN12C): 98.59% | Activity (UACC-257): 98.46% | residual activity [4]: 97% | Activity (SF-268): 98.91% | Activity (CAKI-1): 94.89% | growth, % of control at 100 µM [5]: 62% | Activity (NCI-H522): 72.05% | Activity (PC-3 [6]): 82.91% | Activity (786-0): 116.17% | Activity (MDA-MB-468): 104.17% | inhibition [7]: inactive | Activity (SW-620): 93.79% | Activity (CCRF-CEM): 79.02% | Activity (K562): 107.54% | residual activity [8]: 108% | Activity (UACC-62): 87.5% | residual activity [9]: 30% | Activity (OVCAR-3): 97.9% | growth, % of control at 1 µM [10]: 100%

Cc1ccc(C(=O)Nc2c(NC(=O)CN3CCN(C)CC3)ccc3c2C(=O)c2ccccc2C3=O)cc1
Activity (SF-539): 62.68% | Activity (UO-31): 70.66% | Activity (SF-295): 89.86% | Activity (HL-60(TB)): -8.54% | Activity (HCT-15): 27.47% | Activity (OVCAR-8): 46.43% | Activity (IGROV-1): 112.2% | Activity (MOLT-4): 26.04% | IC50 (PC-3 [1]): 3.46 µM | Activity (M14): -60.04% | Activity [2]: 87.29% | Activity (NCI-H23): 89.52% | Activity (SK-OV-3): 108.91% | Activity (HCT-116): 8.37% | growth, % of control at 10 µM [3]: 13% | Activity (EKVX): 78.07% | Activity (COLO 205): 2.29% | Activity (TK-10): 101.93% | Activity (MCF7): 31.79% | Activity (Malme-3M): 10.84% | Activity (MDA-MB-231): 37% | Activity (HOP-62): 75.21% | Activity (HT-29): 3.69% | Activity (OVCAR-4): 57.11% | Activity (BT-549): 91.88% | Activity (MDA-MB-435): 11.15% | Activity (KM12): 44.05% | Activity (SNB-19): 68.75% | Activity (SN12C): 63.31% | Activity (UACC-257): -50.95% | residual activity [4]: 29% | Activity (SF-268): 59.11% | Activity (CAKI-1): 69.76% | growth, % of control at 100 µM [5]: 3% | Activity (NCI-H522): 88.21% | Activity (PC-3 [6]): 84.75% | Activity (NCI/ADR-RES): 66.74% | Activity (786-0): 11.9% | Activity (MDA-MB-468): 7.43% | inhibition [7]: inactive | Activity (SW-620): 39.17% | Activity (CCRF-CEM): 61.06% | Activity (K562): -4.52% | residual activity [8]: 78% | Activity (UACC-62): -20.65% | residual activity [9]: 8% | Activity (OVCAR-3): -6.15% | growth, % of control at 1 µM [10]: 77%
